Data taken from ChEMBL document CHEMBL5678808, “Human target validation of phosphoinositide 3-kinase (PI3K)β: effects on platelets and insulin sensitivity, using AZD6482 a novel PI3Kβ inhibitor” (J Thromb Haemost, 2012).

Columns and labels:
[1] = target: DNA-dependent protein kinase catalytic subunit (Homo sapiens, UniProt P78527); experiment: Inhibition of human DNA-PK assessed as reduction in protein phosphorylation by ELISA
Summary of the method: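 Recombinant human DNA-PK was tested in a functional assay, with substrate protein phosphorylation read by ELISA. IC50 is reported as mean ± SEM, with the number of determinations given.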

[2] = target: Aurora kinase C (Homo sapiens) (UniProt Q9UQB9); experiment: Inhibition of human AuroraC at 10 uM relative to control
[3] = target: Serine/threonine-protein kinase pim-1 (Homo sapiens) (UniProt P11309); experiment: Inhibition of human PIM1 at 10 uM relative to control
Homo sapiens = species on record: Homo sapiens; experiment: Inhibition of human CDK2/Cyclin A at 10 uM relative to control
[4] = target: Casein kinase 2 (Homo sapiens) (UniProt P67870+P68400+P19784+Q8NEV1); experiment: Inhibition of human CK2 at 10 uM relative to control; type: protein assay
[5] = target: Mitogen-activated protein kinase 8 (Homo sapiens) (UniProt P45983); experiment: Inhibition of human JNK1 at 10 uM relative to control
[6] = target: Mitogen-activated protein kinase 11 (Homo sapiens) (UniProt Q15759); experiment: Inhibition of human p38b at 10 uM relative to control
[7] = target: Calcium/calmodulin-dependent protein kinase type 1 (Homo sapiens) (UniProt Q14012); experiment: Inhibition of human CAMK at 10 uM relative to control
[8] = target: Inhibitor of nuclear factor kappa-B kinase subunit beta (Homo sapiens) (UniProt O14920); experiment: Inhibition of human IKKb at 10 uM relative to control
[9] = target: MAP kinase-interacting serine/threonine-protein kinase 2 (Homo sapiens) (UniProt Q9HBH9); experiment: Inhibition of human MNK2 at 10 uM relative to control
[10] = target: SRSF protein kinase 1 (Homo sapiens) (UniProt Q96SB4); experiment: Inhibition of human SRPK1 at 10 uM relative to control
[11] = target: Serine/threonine-protein kinase BRSK2 (Homo sapiens) (UniProt Q8IWQ3); experiment: Inhibition of human BRSK2 at 10 uM relative to control
[12] = target: Homeodomain-interacting protein kinase 2 (Homo sapiens) (UniProt Q9H2X6); experiment: Inhibition of human HIPK2 at 10 uM relative to control
[13] = Protein binding in human plasma assessed as unbound fraction; type: ADME, cell-free
Rattus norvegicus [14] = experiment: Insulin sensitizing activity in Sprague-Dawley rat hyperinsulinemic-euglycemic glucose clamp model assessed as glucose infusion rate required to maintain euglycemia during infusion of human insulin at 1000 ug/kg/min, iv for 2 mins followed by 50 ug/kg/min, iv for 28 mins measured during clamp 1 (reference value: 124 +/- 4 umol/min/kg); type: functional; conditions: time 30 min, 0.5 h
Summary of the method: (§1)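 Anesthetized rats; hyperinsulinemic–euglycemic clamp with human insulin infused. A baseline clamp (Clamp1) was followed by a second clamp (Clamp2) with vehicle or drug i.v. The drug was given as a low dose (1000 μg kg−1 + 50 μg kg min−1) or a high dose (6000 μg kg−1 + 300 μg kg min−1). Steady-state glucose infusion rate for euglycemia was recorded, with plasma glucose, human insulin and total insulin; mean ± SEM, n = 4–5/group.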

Rattus norvegicus [15] = experiment: Insulin sensitizing activity in Sprague-Dawley rat hyperinsulinemic-euglycemic glucose clamp model assessed as glucose infusion rate required to maintain euglycemia during infusion of human insulin at 1000 ug/kg/min, iv for 2 mins followed by 50 ug/kg/min, iv for 28 mins measured during clamp 2 (reference value: 138 +/- 4 umol/min/kg); type: functional; conditions: time 30 min, 0.5 h; summary of the method: as §1
Rattus norvegicus [16] = experiment: Insulin sensitizing activity in Sprague-Dawley rat hyperinsulinemic-euglycemic glucose clamp model assessed as glucose infusion rate required to maintain euglycemia during infusion of human insulin at 6000 ug/kg/min, iv for 2 mins followed by 300 ug/kg/min, iv for 28 mins measured during clamp 1 (reference value: 124 +/- 4 umol/min/kg); type: functional; conditions: time 30 min, 0.5 h; summary of the method: as §1
Rattus norvegicus [17] = experiment: Insulin sensitizing activity in Sprague-Dawley rat hyperinsulinemic-euglycemic glucose clamp model assessed as glucose level during infusion of human insulin at 1000 ug/kg/min, iv for 2 mins followed by 50 ug/kg/min, iv for 28 mins measured during clamp 2 by colorimetry (reference value: 8.1 +/- 0.7 mM); type: functional; conditions: time 30 min, 0.5 h; summary of the method: as §1
Rattus norvegicus [18] = experiment: Insulin sensitizing activity in Sprague-Dawley rat hyperinsulinemic-euglycemic glucose clamp model assessed as human insulin level during infusion of human insulin at 1000 ug/kg/min, iv for 2 mins followed by 50 ug/kg/min, iv for 28 mins measured during clamp 2 (reference value: 1.8 +/- 0.1 nM); type: functional; conditions: time 30 min, 0.5 h; summary of the method: as §1
Rattus norvegicus [19] = experiment: Insulin sensitizing activity in Sprague-Dawley rat hyperinsulinemic-euglycemic glucose clamp model assessed as basal total insulin level during infusion of human insulin at 6000 ug/kg/min, iv for 2 mins followed by 300 ug/kg/min, iv for 28 mins (reference value: 0.3 +/- 0.1 nM); type: functional; conditions: time 30 min, 0.5 h; summary of the method: as §1
Rattus norvegicus [20] = experiment: Insulin sensitizing activity in Sprague-Dawley rat hyperinsulinemic-euglycemic glucose clamp model assessed as total insulin level during infusion of human insulin at 6000 ug/kg/min, iv for 2 mins followed by 300 ug/kg/min, iv for 28 mins measured during clamp 2 (reference value: 2.2 +/- 0.1 nM); type: functional; conditions: time 30 min, 0.5 h; summary of the method: as §1
[21] = Toxicity in Sprague-Dawley rat assessed as change in heart rate at 30000 ug/kg, iv for 2 mins followed by 1500 ug/kg/min, iv for 28 mins; type: organism-based; conditions: in vivo, 30 mg/kg, 0.5 h, time 30 min
Summary of the method: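 Overnight-fasted anesthetized rats got three consecutive escalating i.v. doses over 30 min each (n = 4/group). Heart rate and blood pressure were followed alongside end-of-interval blood samples for plasma drug exposure, glucose and insulin (relative HOMA index experiments).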

[22] = Toxicity in Sprague-Dawley rat hyperinsulinemic-euglycemic glucose clamp model assessed as change in heart rate at 1000 ug/kg/min, iv for 2 mins followed by 50 ug/kg/min, iv for 28 mins; type: organism-based; conditions: in vivo, 0.5 h, time 30 min
Summary of the method: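 Anesthetized rats underwent two consecutive hyperinsulinemic–euglycemic clamps with human insulin infusion: a baseline Clamp1, then Clamp2 with vehicle or AZD6482 i.v. (n = 4–5/group). Blood pressure and heart rate were followed during control periods and after drug administration. Steady-state glucose infusion rate maintained euglycemia.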

[23] = Clearance in human at 0.9 to 455.8 mg, iv administered for 3 hrs via infusion by LC-MS/MS analysis; type: ADME, organism-based; conditions: in vivo, dose 0.9-455.8 mg
Summary of the method: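 Randomized, double-blind, placebo-controlled single ascending-dose study in healthy male volunteers aged 18–36. Each subject received a 3-h i.v. infusion (0.9–455.8 mg). Plasma levels were measured by protein precipitation and LC-MS/MS (LLOQ 0.005 μm), with non-compartmental PK analysis. Half-life was calculated only for the four highest dose groups. The 3-h sample was taken as Css.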

[24] = Renal clearance (0 to 24 hrs) in human at 121.5 to 364.5 mg, iv administered for 3 hrs via infusion by LC-MS/MS analysis; conditions: in vivo

Chain of Serine/threonine-protein kinase BRSK2 (Homo sapiens) (Q8IWQ3 whole entry): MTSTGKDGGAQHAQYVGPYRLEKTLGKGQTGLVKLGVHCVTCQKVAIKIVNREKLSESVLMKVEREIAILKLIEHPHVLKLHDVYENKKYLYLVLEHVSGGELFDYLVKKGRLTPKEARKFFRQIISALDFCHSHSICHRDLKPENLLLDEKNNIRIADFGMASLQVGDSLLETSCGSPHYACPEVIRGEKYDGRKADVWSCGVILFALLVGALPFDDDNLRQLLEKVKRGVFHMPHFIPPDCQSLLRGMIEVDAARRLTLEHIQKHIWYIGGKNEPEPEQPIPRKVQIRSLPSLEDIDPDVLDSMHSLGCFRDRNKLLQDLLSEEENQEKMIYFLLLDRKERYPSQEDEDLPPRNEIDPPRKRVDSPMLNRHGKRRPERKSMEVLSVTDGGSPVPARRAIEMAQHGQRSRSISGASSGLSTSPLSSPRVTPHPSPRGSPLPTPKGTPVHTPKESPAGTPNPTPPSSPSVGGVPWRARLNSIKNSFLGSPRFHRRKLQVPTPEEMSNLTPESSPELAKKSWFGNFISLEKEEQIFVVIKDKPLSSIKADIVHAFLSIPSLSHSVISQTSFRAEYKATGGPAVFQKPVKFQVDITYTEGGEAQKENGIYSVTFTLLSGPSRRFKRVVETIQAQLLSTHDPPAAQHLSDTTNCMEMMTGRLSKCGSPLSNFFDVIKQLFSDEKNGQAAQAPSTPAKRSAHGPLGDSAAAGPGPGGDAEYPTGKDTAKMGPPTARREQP
Chain of Calcium/calmodulin-dependent protein kinase type 1 (Homo sapiens) (Q14012 whole entry, looked up): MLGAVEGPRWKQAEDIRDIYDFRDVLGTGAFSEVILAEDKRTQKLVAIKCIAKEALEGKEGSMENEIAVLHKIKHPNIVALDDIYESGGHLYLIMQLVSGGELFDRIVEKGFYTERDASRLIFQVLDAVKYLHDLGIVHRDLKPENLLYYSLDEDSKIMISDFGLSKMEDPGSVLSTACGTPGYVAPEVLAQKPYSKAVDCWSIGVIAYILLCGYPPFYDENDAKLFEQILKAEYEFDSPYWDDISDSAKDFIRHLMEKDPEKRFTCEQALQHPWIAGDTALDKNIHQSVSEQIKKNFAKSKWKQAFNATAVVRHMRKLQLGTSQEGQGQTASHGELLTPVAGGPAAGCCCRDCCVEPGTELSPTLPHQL
Chain of Homeodomain-interacting protein kinase 2 (Homo sapiens) (Q9H2X6 whole entry, looked up): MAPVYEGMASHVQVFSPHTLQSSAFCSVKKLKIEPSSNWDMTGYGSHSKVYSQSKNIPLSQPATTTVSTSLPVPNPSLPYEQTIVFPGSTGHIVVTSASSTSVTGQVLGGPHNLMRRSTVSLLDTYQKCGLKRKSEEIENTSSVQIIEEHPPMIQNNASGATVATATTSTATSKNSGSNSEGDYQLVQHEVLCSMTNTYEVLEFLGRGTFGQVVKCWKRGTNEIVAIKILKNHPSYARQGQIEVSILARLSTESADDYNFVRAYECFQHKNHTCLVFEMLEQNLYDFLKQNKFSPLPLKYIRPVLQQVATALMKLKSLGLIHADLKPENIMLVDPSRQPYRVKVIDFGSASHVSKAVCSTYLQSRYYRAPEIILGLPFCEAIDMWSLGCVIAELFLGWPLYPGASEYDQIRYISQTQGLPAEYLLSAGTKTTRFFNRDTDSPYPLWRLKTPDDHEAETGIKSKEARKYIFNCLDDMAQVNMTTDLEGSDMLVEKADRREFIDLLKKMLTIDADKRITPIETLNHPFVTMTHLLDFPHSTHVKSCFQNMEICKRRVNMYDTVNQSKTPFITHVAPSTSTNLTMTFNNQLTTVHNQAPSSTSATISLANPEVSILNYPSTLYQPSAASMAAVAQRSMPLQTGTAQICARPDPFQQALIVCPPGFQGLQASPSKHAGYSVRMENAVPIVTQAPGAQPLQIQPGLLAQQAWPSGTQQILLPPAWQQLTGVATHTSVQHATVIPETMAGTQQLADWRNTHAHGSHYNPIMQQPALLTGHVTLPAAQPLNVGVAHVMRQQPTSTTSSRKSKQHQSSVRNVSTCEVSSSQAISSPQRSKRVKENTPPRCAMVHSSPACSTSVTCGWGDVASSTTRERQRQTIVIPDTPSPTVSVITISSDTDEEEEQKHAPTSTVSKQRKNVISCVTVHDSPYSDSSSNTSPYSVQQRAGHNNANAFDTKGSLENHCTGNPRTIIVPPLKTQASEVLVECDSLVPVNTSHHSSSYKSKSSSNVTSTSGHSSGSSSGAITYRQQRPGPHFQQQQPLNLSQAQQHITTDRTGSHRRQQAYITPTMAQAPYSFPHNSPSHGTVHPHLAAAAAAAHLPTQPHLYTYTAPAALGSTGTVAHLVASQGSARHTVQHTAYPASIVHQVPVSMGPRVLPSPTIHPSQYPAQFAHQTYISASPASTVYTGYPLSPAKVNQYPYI
Chain of Serine/threonine-protein kinase pim-1 (Homo sapiens) (P11309 whole entry, looked up): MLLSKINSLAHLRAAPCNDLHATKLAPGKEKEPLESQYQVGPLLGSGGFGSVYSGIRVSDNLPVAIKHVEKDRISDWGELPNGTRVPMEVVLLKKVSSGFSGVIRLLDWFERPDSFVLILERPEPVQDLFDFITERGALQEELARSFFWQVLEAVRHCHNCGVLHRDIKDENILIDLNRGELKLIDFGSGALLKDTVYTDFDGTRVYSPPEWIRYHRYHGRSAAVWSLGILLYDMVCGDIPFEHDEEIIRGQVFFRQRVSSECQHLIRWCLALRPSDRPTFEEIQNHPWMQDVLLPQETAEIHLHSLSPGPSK
Chain of Inhibitor of nuclear factor kappa-B kinase subunit beta (Homo sapiens) (O14920 whole entry): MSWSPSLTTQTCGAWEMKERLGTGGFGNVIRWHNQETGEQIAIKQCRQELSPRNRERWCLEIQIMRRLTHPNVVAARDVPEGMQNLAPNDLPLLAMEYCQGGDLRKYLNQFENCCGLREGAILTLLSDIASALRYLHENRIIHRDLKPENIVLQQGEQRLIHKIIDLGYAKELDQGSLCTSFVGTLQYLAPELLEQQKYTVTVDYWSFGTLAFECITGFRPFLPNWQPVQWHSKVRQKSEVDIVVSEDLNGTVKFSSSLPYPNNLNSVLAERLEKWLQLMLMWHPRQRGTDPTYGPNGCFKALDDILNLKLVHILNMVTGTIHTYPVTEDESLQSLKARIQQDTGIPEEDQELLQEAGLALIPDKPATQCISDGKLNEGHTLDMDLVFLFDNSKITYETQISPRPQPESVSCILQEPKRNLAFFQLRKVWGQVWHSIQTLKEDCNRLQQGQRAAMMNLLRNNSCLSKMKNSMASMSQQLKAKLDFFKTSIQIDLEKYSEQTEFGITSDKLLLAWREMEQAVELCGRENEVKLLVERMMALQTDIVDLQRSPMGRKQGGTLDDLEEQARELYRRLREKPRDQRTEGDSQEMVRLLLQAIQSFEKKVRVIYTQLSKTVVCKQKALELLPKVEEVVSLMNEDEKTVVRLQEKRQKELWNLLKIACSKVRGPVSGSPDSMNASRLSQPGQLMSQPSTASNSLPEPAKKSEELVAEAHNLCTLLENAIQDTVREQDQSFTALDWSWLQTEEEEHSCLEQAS
Chain of Mitogen-activated protein kinase 8 (Homo sapiens) (P45983 whole entry): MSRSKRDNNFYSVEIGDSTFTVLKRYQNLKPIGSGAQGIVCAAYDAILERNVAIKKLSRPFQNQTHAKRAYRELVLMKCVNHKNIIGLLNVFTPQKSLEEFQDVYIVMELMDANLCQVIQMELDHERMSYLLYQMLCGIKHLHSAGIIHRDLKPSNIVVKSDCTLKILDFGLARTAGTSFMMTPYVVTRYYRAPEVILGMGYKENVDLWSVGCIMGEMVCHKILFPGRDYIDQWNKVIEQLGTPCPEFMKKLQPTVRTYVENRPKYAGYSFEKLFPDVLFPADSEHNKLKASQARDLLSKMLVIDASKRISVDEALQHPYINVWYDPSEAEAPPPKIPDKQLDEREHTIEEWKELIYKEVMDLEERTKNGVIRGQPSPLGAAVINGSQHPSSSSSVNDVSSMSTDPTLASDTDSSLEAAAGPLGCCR
Chain of MAP kinase-interacting serine/threonine-protein kinase 2 (Homo sapiens) (Q9HBH9 whole entry, looked up): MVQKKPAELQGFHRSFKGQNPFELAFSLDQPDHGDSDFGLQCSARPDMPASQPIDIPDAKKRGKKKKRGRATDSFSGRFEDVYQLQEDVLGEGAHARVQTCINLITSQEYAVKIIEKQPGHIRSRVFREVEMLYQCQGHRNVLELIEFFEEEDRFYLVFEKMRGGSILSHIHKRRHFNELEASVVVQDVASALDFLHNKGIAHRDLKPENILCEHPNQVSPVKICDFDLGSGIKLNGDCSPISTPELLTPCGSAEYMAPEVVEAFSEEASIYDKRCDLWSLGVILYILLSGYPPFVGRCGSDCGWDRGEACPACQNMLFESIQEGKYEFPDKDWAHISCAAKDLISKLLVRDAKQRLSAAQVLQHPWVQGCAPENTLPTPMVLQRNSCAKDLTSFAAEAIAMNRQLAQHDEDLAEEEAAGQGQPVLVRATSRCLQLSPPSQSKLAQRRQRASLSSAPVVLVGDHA
Chain of Mitogen-activated protein kinase 11 (Homo sapiens) (Q15759 whole entry): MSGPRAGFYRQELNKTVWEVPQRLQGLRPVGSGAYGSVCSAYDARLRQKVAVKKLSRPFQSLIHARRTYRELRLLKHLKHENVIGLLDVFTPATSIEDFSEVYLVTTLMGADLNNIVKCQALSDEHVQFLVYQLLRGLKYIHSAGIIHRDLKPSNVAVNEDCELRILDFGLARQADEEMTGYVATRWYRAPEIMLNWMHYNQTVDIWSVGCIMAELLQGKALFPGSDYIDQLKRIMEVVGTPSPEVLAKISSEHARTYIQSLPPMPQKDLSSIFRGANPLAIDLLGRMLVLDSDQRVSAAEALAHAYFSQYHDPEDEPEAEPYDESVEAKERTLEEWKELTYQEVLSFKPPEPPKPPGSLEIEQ
Chain of Aurora kinase C (Homo sapiens) (Q9UQB9 whole entry): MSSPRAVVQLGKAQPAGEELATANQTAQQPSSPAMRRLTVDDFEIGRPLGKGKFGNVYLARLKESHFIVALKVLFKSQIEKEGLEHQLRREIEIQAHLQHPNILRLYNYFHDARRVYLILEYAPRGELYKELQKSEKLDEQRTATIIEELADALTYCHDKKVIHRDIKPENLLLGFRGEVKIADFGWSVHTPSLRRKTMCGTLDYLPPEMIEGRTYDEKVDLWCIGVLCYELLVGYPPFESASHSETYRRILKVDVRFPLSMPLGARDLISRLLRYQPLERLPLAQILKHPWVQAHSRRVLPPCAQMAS

Cc1cc([C@@H](C)Nc2ccccc2C(=O)O)c2nc(N3CCOCC3)cc(=O)n2c1 [AZD-6482]
IC50 [1]: 420 nM | inhibition [2]: 56% | inhibition [3]: 24% | inhibition (Homo sapiens): -1.6% | inhibition [4]: 4.2% | inhibition [5]: 9.1% | inhibition [6]: 18% | inhibition [7]: 9.7% | inhibition [8]: -8.9% | inhibition [9]: 6.2% | inhibition [10]: -9.4% | inhibition [11]: 2.5% | inhibition [12]: 1% | fraction unbound [13]: 0.08 | Activity (Rattus norvegicus [14]): 105 µmol/min/kg | Activity (Rattus norvegicus [15]): 107 µmol/min/kg | Activity (Rattus norvegicus [16]): 106 µmol/min/kg | Activity (Rattus norvegicus [17]): 7.2 mM | Activity (Rattus norvegicus [18]): 1.8 nM | Activity (Rattus norvegicus [19]): 0.4 nM | Activity (Rattus norvegicus [20]): 3.4 nM | Activity [21]: Non-Toxic | Activity [22]: Non-Toxic | clearance [23]: 1180 mL/min | CL renal at 3 h [24]: 1.5 mL/min
